Laboratory results taken from ChEMBL document CHEMBL3227949, “Antimalarials. 4. Trichloronaphthalene amino alcohols” (1979).
The source made the active and inactive calls. The rule behind the calls is not given here.

Tests used:
Plasmodium berghei [1] = experiment: Antimalarial activity against sc dosed Plasmodium berghei infected in mouse assessed as dose resulting in mean survival time […]; assay type: functional; conditions: read-out: MED
Plasmodium berghei [2] = experiment: Antimalarial activity against Plasmodium berghei infected in mouse assessed as change in mean survival time at 10 mg/kg, sc administered as single dose 72 hrs after parasite infection (reference value: 6.1 days); assay type: functional; conditions: route subcutaneous
Plasmodium berghei [3] = experiment: Antimalarial activity against Plasmodium berghei infected in mouse assessed as change in mean survival time at 20 mg/kg, sc administered as single dose 72 hrs after parasite infection (reference value: 6.1 days); assay type: functional; conditions: route subcutaneous
Plasmodium berghei [4] = experiment: Antimalarial activity against Plasmodium berghei infected in mouse assessed as curing of parasite infection at 640 mg/kg, sc administered as single dose 72 hrs after parasite infection; assay type: functional, organism-based; design: dose 640 mg/kg
Plasmodium berghei [5] = experiment: Antimalarial activity against Plasmodium berghei infected in mouse assessed as change in mean survival time at 40 mg/kg, sc administered as single dose 72 hrs after parasite infection (reference value: 6.1 days); assay type: functional; conditions: route subcutaneous
Plasmodium berghei [6] = experiment: Antimalarial activity against Plasmodium berghei infected in mouse assessed as curing of parasite infection at 320 mg/kg, sc administered as single dose 72 hrs after parasite infection; assay type: functional, organism-based; design: dose 320 mg/kg
In short: (§1)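 Mice (five per group) infected with P. berghei were given a single subcutaneous dose 72 h after infection. Increase in mean survival time over infected untreated controls was recorded, and an increase of at least 100% counted as activity. The screen was run by Rane Laboratories.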

Plasmodium berghei [7] = experiment: Antimalarial activity against Plasmodium berghei infected in mouse assessed as curing of parasite infection at 160 mg/kg, sc administered as single dose 72 hrs after parasite infection; assay type: functional, organism-based; design: dose 160 mg/kg; in short: as §1
Plasmodium berghei [8] = experiment: Antimalarial activity against Plasmodium berghei infected in mouse assessed as change in mean survival time at 80 mg/kg, sc administered as single dose 72 hrs after parasite infection (reference value: 6.1 days); assay type: functional; conditions: route subcutaneous
Plasmodium berghei [9] = experiment: Antimalarial activity against Plasmodium berghei infected in mouse assessed as change in mean survival time at 640 mg/kg, sc administered as single dose 72 hrs after parasite infection (reference value: 6.1 days); assay type: functional; conditions: route subcutaneous

## CC(=O)O.OC(c1cc(-c2ccc(Cl)cc2)cc2c(Cl)cc(Cl)cc12)C1CCCCN1 (stereo not given)
Plasmodium berghei [1]
  minimal effective dose: 20 mg/kg
Plasmodium berghei [2]
  MST: 0.5 days
Plasmodium berghei [3]
  MST: 1.1 days

## CCCCN(CCCC)CC(O)c1cc(-c2ccc(Cl)cc2)nc2c(Cl)cc(Cl)cc12.Cl (stereo not given)
Plasmodium berghei [1]
  minimal effective dose: 10 mg/kg

## Cl.OC(c1cc(-c2ccc(Cl)cc2)nc2c(Cl)cc(Cl)cc12)C1CCCCN1 (stereo not given)
Plasmodium berghei [1]
  minimal effective dose: 5 mg/kg

## CCCCN(CCCC)CC(O)c1cc(-c2ccc(Cl)cc2)cc2c(Cl)cc(Cl)cc12.Cl (stereo not given)
Plasmodium berghei [4]
  Activity: Active
Plasmodium berghei [5]
  MST: 10.5 days
Plasmodium berghei [1]
  minimal effective dose: 10 mg/kg
Plasmodium berghei [2]
  MST: 7.9 days
Plasmodium berghei [3]
  MST: 9.5 days

## CCCCN(CCCC)CCC(O)c1cc(-c2ccc(Cl)cc2)cc2c(Cl)cc(Cl)cc12.Cl (stereo not given)
Plasmodium berghei [6]
  Activity: Active
Plasmodium berghei [4]
  Activity: Active
Plasmodium berghei [7]
  Activity: Active
Plasmodium berghei [2]
  MST: 2.9 days
Plasmodium berghei [3]
  MST: 12.1 days

## Cl.OC(CC1CCCCN1)c1cc(-c2ccc(Cl)cc2)cc2c(Cl)cc(Cl)cc12 (stereo not given)
Plasmodium berghei [8]
  MST: 16.6 days
Plasmodium berghei [5]
  MST: 11.8 days
Plasmodium berghei [2]
  MST: 3.6 days
Plasmodium berghei [9]
  MST: 6 days
Plasmodium berghei [3]
  MST: 9.8 days
